In brackets after ≈: the same amount, converted by molar mass. Activity calls are given as the source filed them.
Assays:
Streptococcus pyogenes = assay: Antibacterial activity against Streptococcus pyogenes ATCC BAA-595 by CLSI M07-A8 method; assay type: functional
In short: (§1)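 Broth microdilution MIC run per CLSI M07-A8 (2009).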

Enterococcus faecium = assay: Antibacterial activity against Enterococcus faecium 7130724 by CLSI M07-A8 method; assay type: functional; in short: as §1
Streptococcus pneumoniae = assay: Antibacterial activity against Streptococcus pneumoniae by CLSI M07-A8 method; assay type: functional, organism-based; in short: as §1
Enterococcus faecalis = assay: Antibacterial activity against Enterococcus faecalis ATCC 29212 by CLSI M07-A8 method; assay type: functional; in short: as §1
Staphylococcus aureus [1] = assay: Antibacterial activity against methicillin-resistant Staphylococcus aureus isolate A4.018 by CLSI M07-A8 method; assay type: functional
Staphylococcus aureus [2] = assay: Antibacterial activity against GE2270-A-resistant Staphylococcus aureus harboring tufA G258D mutant gene by CLSI M07-A8 method; assay type: functional

Compound | MIC (Streptococcus pyogenes) [µg/mL] | MIC (Enterococcus faecium) [µg/mL] | Activity (Streptococcus pneumoniae) | MIC (Enterococcus faecalis) [µg/mL] | MIC (Staphylococcus aureus [1]) [µg/mL] | Activity (Staphylococcus aureus [2])
CNC(=O)C[C@@H]1NC(=O)c2csc(n2)-c2ccc(-c3nc(NC(=O)[C@H]4CC[C@@H](C(=O)O)CC4)cs3)nc2-c2csc(n2)-c2csc(n2)[C@H]([C@@H](O)c2ccccc2)NC(=O)CNC(=O)c2nc(sc2COC)[C@H](C(C)C)NC(=O)c2nc1sc2C | 4 (≈ 3.2 µM) | 0.25 (≈ 0.2 µM) | Active | 0.125 (≈ 0.1 µM) | 0.25 (≈ 0.2 µM) | –
CNC(=O)C[C@@H]1NC(=O)c2csc(n2)-c2ccc(-c3nc(NC(=O)OCCN)cs3)nc2-c2csc(n2)-c2csc(n2)[C@H]([C@@H](O)c2ccccc2)NC(=O)CNC(=O)c2nc(sc2COC)[C@H](C(C)C)NC(=O)c2nc1sc2C | 16 (≈ 13.5 µM) | 1 (≈ 0.845 µM) | Active | 1 (≈ 0.845 µM) | 1 (≈ 0.845 µM) | inactive
CNC(=O)C[C@@H]1NC(=O)c2csc(n2)-c2ccc(-c3nc(NC(=O)c4ccc(C(=O)O)nc4)cs3)nc2-c2csc(n2)-c2csc(n2)[C@H]([C@@H](O)c2ccccc2)NC(=O)CNC(=O)c2nc(sc2COC)[C@H](C(C)C)NC(=O)c2nc1sc2C | > 32 | 8 (≈ 6.42 µM) | Active | 4 (≈ 3.21 µM) | 4 (≈ 3.21 µM) | –
CNC(=O)C[C@@H]1NC(=O)c2csc(n2)-c2ccc(-c3nc(NC(=O)CCC(=O)O)cs3)nc2-c2csc(n2)-c2csc(n2)[C@H]([C@@H](O)c2ccccc2)NC(=O)CNC(=O)c2nc(sc2COC)[C@H](C(C)C)NC(=O)c2nc1sc2C | 4 (≈ 3.34 µM) | 0.5 (≈ 0.418 µM) | Active | 0.25 (≈ 0.209 µM) | 0.25 (≈ 0.209 µM) | inactive
CNC(=O)C[C@@H]1NC(=O)c2csc(n2)-c2ccc(-c3nc(NC(=O)c4ccc(C(=O)O)cc4)cs3)nc2-c2csc(n2)-c2csc(n2)[C@H]([C@@H](O)c2ccccc2)NC(=O)CNC(=O)c2nc(sc2COC)[C@H](C(C)C)NC(=O)c2nc1sc2C | 4 (≈ 3.21 µM) | 0.125 (≈ 0.1 µM) | Active | 0.125 (≈ 0.1 µM) | 0.125 (≈ 0.1 µM) | –
CNC(=O)C[C@@H]1NC(=O)c2csc(n2)-c2ccc(-c3nc(NC(=O)OCCC[C@H](N)C(=O)O)cs3)nc2-c2csc(n2)-c2csc(n2)[C@H]([C@@H](O)c2ccccc2)NC(=O)CNC(=O)c2nc(sc2COC)[C@H](C(C)C)NC(=O)c2nc1sc2C | 8 (≈ 6.37 µM) | 32 (≈ 25.5 µM) | Active | 8 (≈ 6.37 µM) | 8 (≈ 6.37 µM) | inactive
CNC(=O)C[C@@H]1NC(=O)c2csc(n2)-c2ccc(-c3nc(NC(=O)OCCCCCN)cs3)nc2-c2csc(n2)-c2csc(n2)[C@H]([C@@H](O)c2ccccc2)NC(=O)CNC(=O)c2nc(sc2COC)[C@H](C(C)C)NC(=O)c2nc1sc2C | 8 (≈ 6.53 µM) | 0.5 (≈ 0.408 µM) | Active | 0.5 (≈ 0.408 µM) | 1 (≈ 0.816 µM) | inactive
CNC(=O)C[C@@H]1NC(=O)c2csc(n2)-c2ccc(-c3nc(NC(=O)/C=C\C(=O)O)cs3)nc2-c2csc(n2)-c2csc(n2)[C@H]([C@@H](O)c2ccccc2)NC(=O)CNC(=O)c2nc(sc2COC)[C@H](C(C)C)NC(=O)c2nc1sc2C | 16 (≈ 13.4 µM) | 2 (≈ 1.67 µM) | Active | 1 (≈ 0.837 µM) | 1 (≈ 0.837 µM) | inactive
CNC(=O)C[C@@H]1NC(=O)c2csc(n2)-c2ccc(-c3nc(NC(=O)COCC(=O)O)cs3)nc2-c2csc(n2)-c2csc(n2)[C@H]([C@@H](O)c2ccccc2)NC(=O)CNC(=O)c2nc(sc2COC)[C@H](C(C)C)NC(=O)c2nc1sc2C | 4 (≈ 3.3 µM) | 2 (≈ 1.65 µM) | Active | 0.5 (≈ 0.412 µM) | 0.5 (≈ 0.412 µM) | inactive
CNC(=O)C[C@@H]1NC(=O)c2csc(n2)-c2ccc(-c3nc(NC(=O)OCC(C)(C)N)cs3)nc2-c2csc(n2)-c2csc(n2)[C@H]([C@@H](O)c2ccccc2)NC(=O)CNC(=O)c2nc(sc2COC)[C@H](C(C)C)NC(=O)c2nc1sc2C | 8 (≈ 6.6 µM) | 1 (≈ 0.825 µM) | Active | 1 (≈ 0.825 µM) | 2 (≈ 1.65 µM) | inactive
CNC(=O)C[C@@H]1NC(=O)c2csc(n2)-c2ccc(-c3nc(NC(=O)O[C@H]4C[C@H](C(=O)O)C4)cs3)nc2-c2csc(n2)-c2csc(n2)[C@H]([C@@H](O)c2ccccc2)NC(=O)CNC(=O)c2nc(sc2COC)[C@H](C(C)C)NC(=O)c2nc1sc2C | 2 (≈ 1.61 µM) | 0.06 (≈ 0.0484 µM) | Active | 0.06 (≈ 0.0484 µM) | 0.125 (≈ 0.101 µM) | –
CNC(=O)C[C@@H]1NC(=O)c2csc(n2)-c2ccc(-c3nc(NC(=O)C45CCC(C(=O)O)(CC4)CC5)cs3)nc2-c2csc(n2)-c2csc(n2)[C@H]([C@@H](O)c2ccccc2)NC(=O)CNC(=O)c2nc(sc2COC)[C@H](C(C)C)NC(=O)c2nc1sc2C | 4 (≈ 3.13 µM) | 0.25 (≈ 0.196 µM) | Active | 0.125 (≈ 0.0979 µM) | 0.25 (≈ 0.196 µM) | –
CNC(=O)C[C@@H]1NC(=O)c2csc(n2)-c2ccc(-c3nc(C4=N[C@H](C(=O)N5CCC[C@H]5C(N)=O)CO4)cs3)nc2-c2csc(n2)-c2csc(n2)[C@H]([C@@H](O)c2ccccc2)NC(=O)CNC(=O)c2nc(sc2COC)[C@H](C(C)C)NC(=O)c2nc1sc2C | 1 (≈ 0.775 µM) | 0.25 (≈ 0.194 µM) | Active | 0.5 (≈ 0.387 µM) | 0.25 (≈ 0.194 µM) | –
CNC(=O)C[C@@H]1NC(=O)c2csc(n2)-c2ccc(-c3nc(NC(=O)[C@H]4CC[C@@H]4C(=O)O)cs3)nc2-c2csc(n2)-c2csc(n2)[C@H]([C@@H](O)c2ccccc2)NC(=O)CNC(=O)c2nc(sc2COC)[C@H](C(C)C)NC(=O)c2nc1sc2C | 4 (≈ 3.27 µM) | 0.5 (≈ 0.409 µM) | Active | 0.25 (≈ 0.205 µM) | 0.25 (≈ 0.205 µM) | –
CNC(=O)C[C@@H]1NC(=O)c2csc(n2)-c2ccc(-c3nc(NC(=O)[C@H]4CC[C@@H](C(=O)O)C4)cs3)nc2-c2csc(n2)-c2csc(n2)[C@H]([C@@H](O)c2ccccc2)NC(=O)CNC(=O)c2nc(sc2COC)[C@H](C(C)C)NC(=O)c2nc1sc2C | 4 (≈ 3.23 µM) | 0.25 (≈ 0.202 µM) | Active | 0.25 (≈ 0.202 µM) | 0.25 (≈ 0.202 µM) | –
CNC(=O)C[C@@H]1NC(=O)c2csc(n2)-c2ccc(-c3nc(NC(=O)O[C@H]4CC[C@@H](C(=O)O)CC4)cs3)nc2-c2csc(n2)-c2csc(n2)[C@H]([C@@H](O)c2ccccc2)NC(=O)CNC(=O)c2nc(sc2COC)[C@H](C(C)C)NC(=O)c2nc1sc2C | 1 (≈ 0.79 µM) | 0.125 (≈ 0.0987 µM) | Active | 0.125 (≈ 0.0987 µM) | 0.125 (≈ 0.0987 µM) | –
CNC(=O)C[C@@H]1NC(=O)c2csc(n2)-c2ccc(-c3nc(NC(=O)c4ccnc(C(=O)O)c4)cs3)nc2-c2csc(n2)-c2csc(n2)[C@H]([C@@H](O)c2ccccc2)NC(=O)CNC(=O)c2nc(sc2COC)[C@H](C(C)C)NC(=O)c2nc1sc2C | > 32 | 8 (≈ 6.42 µM) | Active | 2 (≈ 1.61 µM) | 8 (≈ 6.42 µM) | –
CNC(=O)C[C@@H]1NC(=O)c2csc(n2)-c2ccc(-c3nc(NC(=O)O[C@H]4C[C@@H](C(=O)O)C[C@@H]4N)cs3)nc2-c2csc(n2)-c2csc(n2)[C@H]([C@@H](O)c2ccccc2)NC(=O)CNC(=O)c2nc(sc2COC)[C@H](C(C)C)NC(=O)c2nc1sc2C | 2 (≈ 1.58 µM) | 4 (≈ 3.16 µM) | Active | 1 (≈ 0.789 µM) | 2 (≈ 1.58 µM) | –
